# Assay outcomes: PubChem BioAssay, Sanford-Burnham Center for Chemical Genomics
# DNMT1 block: inhibitors of human DNMT1; P26358; DNMT1 molecular beacon, Hinp1I cleavage, fluorescence; inhibition (reported as % activation of signal), % at 10 µM; 0.83% of 360,000 active; in the data active = inhibition above about 50%
# SUMO1-SIM PPI: alters human SUMO1 binding to SIM partners | SUMO1 binding to a labelled peptide, TR-FRET, 1 h | P63165 | 0.33% of 360,000 active | inhibition, % at 20 µM | AID 602429; in the data active = inhibition above about 37%
# Target sequence (P63165 whole entry, looked up): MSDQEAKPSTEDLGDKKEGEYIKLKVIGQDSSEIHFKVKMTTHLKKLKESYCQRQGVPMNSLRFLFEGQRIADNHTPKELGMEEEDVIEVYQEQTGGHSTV
# Scp1 inh: inhibitors of human Scp-1 phosphatase; 0.88% of 340,000 active; AID 493091; Recombinant Scp1, phosphopeptide, malachite green phosphate absorbance; Q9GZU7; inhibition, % at 20 µM;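 active = inhibition above about 50% at 20 µM, limit read from the data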;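 also: plate controls were DMSO wells with enzyme for no effect and wells lacking enzyme for full effect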
# Target sequence (Q9GZU7 76-261 limits assumed): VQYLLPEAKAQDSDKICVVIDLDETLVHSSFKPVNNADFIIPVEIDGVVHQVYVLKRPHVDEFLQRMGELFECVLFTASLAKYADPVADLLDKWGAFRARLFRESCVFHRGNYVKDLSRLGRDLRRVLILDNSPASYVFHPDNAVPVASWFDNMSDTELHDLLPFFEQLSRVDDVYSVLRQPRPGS
#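 System: SCP-1 catalytic domain; Reagent: Phospho 17-mer peptide substrate; Doses: one concentration, 20 µM, with 1.0% DMSO; Incubation: 45 min room-temperature reaction, 5 min colour, 30 min stabiliser; Signal: Phosphate-binding colour reagent, absorbance read at 630 nm.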
# STEP block: STEP (human) phosphatase inhibition; AID 588621; inhibition, % at 20 µM; recombinant STEP, OMFP fluorogenic substrate, fluorescence; P54829; 0.25% of 360,000 active;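 active = inhibition at 20 µM, scaled per plate between control wells, above about 37%, limit read from the data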;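 also: 0% = DMSO with enzyme and substrate and 100% = substrate only without enzyme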
#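 medium = Bis-Tris buffer pH 6.0, 2.5 mM DTT, 0.005% Tween 20 | test system = STEP (striatal-enriched tyrosine phosphatase) enzyme, cell-free | measure = normalized % inhibition | compound dosing = 20 µM, 1% DMSO | also added = 25 µM OMFP | schedule = reaction 20 min, ambient temperature | measured by = fluorescence read at 480 nm ex / 540 nm em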
# LMPTP block: LMPTP (human) inhibition; recombinant LMPTP-A, OMFP fluorogenic substrate, fluorescence intensity; inhibition, % at 20 µM; 0.22% of 360,000 active;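 active = compounds that cut the enzyme signal by at least half of the control window in the single-dose screen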;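 also: plate controls were DMSO wells with enzyme plus substrate for no effect and substrate without enzyme for full effect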
#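 Test system – LMPTP-A enzyme · Amount – LMPTP-A at 0.625 nM final in the reaction · Buffer or medium – Bis-Tris pH 6.0, DTT, detergent · Reagent – OMFP 400 µM · Doses – single 20 µM dose · Schedule – reaction 50 min, room temperature, dark · Detection – fluorescence intensity of OMFP turnover product · Evaluation – percent inhibition versus substrate-only and uninhibited controls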
# CSN inh: blocks human CSN-mediated cullin deneddylation | Purified CSN, SCF-Nedd8-OG deneddylation, fluorescence polarization | 0.38% of 360,000 active | inhibition, % at 12.5 µM;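 active = pattern-corrected inhibition above about 35%, with an unprinted fluorescence ratio check between 0.5 and 1.5, limit read from the data, passing the limit was not always enough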;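 also: 0% = enzyme with substrate and 100% = substrate without enzyme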
# Target sequence (Q92905 whole entry, looked up, one chain of several): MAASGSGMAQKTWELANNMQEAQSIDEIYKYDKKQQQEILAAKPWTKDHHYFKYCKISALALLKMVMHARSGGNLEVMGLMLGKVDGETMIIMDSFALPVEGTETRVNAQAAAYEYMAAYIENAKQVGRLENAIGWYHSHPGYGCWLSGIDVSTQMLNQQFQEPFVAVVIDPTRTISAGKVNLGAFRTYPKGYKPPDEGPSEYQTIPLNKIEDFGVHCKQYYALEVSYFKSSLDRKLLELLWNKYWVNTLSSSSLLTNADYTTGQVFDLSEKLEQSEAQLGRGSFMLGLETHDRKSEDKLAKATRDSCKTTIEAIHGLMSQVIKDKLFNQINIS
#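 assay system = purified human Csn5 enzyme expressed in HEK293T cells | amount = 0.24 nM enzyme | buffer or medium = Tris/NaCl/DTT buffer, pH 7.5 | reagent = 10 nM SCFSkp2-Nedd8OG | compound = one concentration, 12.5 µM, 0.25% DMSO | times = 90 min reaction at room temperature | signal = FP | read-out basis = % inhibition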
# Active calls of the source: *; nt = no result given. The list is not random: actives were taken first. Their share in the collection is about 2%.
SMILES,DNMT1 block,SUMO1-SIM PPI,Scp1 inh,STEP block,LMPTP block,CSN inh
Cc1cc(NC(=O)CSc2ncnc3sccc23)no1,3,-2,2,-2,0,-2
COc1ccc(-c2cc(C(=O)Nc3cc(OC)cc(C(=O)Nc4cccc(C(F)(F)F)c4)c3)[nH]n2)cc1,18,16,-4,-2,3,4
Cc1nc(N)sc1-c1csc(Nc2ncccn2)n1,-21,93*,-2,64*,35,1
COc1ccc(NC(=O)Cn2nc(C)c3ccccc3c2=O)cc1,-1,1,-6,3,-2,8
Cc1ccc(OCC(=O)N2CCc3ccccc3C2)c(C)c1,0,2,-3,3,1,3
COc1cc(/C=C(\C#N)C(=O)Nc2cccc(C(=O)O)c2)ccc1OCc1ccc(Cl)cc1,7,59*,36,86*,49,9
COc1ccc(C2=CC3=C(Br)C(=O)C(C)(O)C(=O)C3=CO2)cc1 (stereo not drawn),7,52*,0,-1,-2,3
O=C(COc1ccc(Br)cc1)NCCCNC(=O)c1ccncc1,1,1,-2,1,-1,-5
CCC(COC)Oc1cc(NCc2ccccc2)c2ncn(C(C)C)c2c1 (stereo not drawn),54*,-1,-5,-1,3,17
Cc1ccc(-c2cc(C(=O)Nc3ccccn3)c3ccccc3n2)o1,61*,1,58*,7,7,11
COc1ccc(CN2C(=O)C(=O)N(CC(N)=O)C2=O)cc1,-1,1,-8,0,-1,-4
O=C1c2ccccc2C(=O)C12OC2c1cccc2ccccc12 (stereo not drawn),58*,39*,-1,34,15,20
COc1ccc(N2CC(C(=O)Nc3ccc(S(=O)(=O)N4CCCCC4)cc3)CC2=O)cc1 (stereo not drawn),-4,2,-5,-1,-1,1
Cc1cc(N=NC(=O)c2ccccc2)ccc1O,58*,3,-3,-4,-1,-8
CCNc1nc2c(c(=O)[nH]c(=O)n2C)n1CC(C)C,2,43*,-12,4,-1,2
O=C(CSc1nc(-c2ccccc2)cs1)NC(=O)NCc1ccco1,-8,4,-5,1,1,6
CCC1CCCCN1CCCNC(=O)c1ccc(CS(=O)(=O)c2ccccc2OC)o1 (stereo not drawn),3,6,-4,-4,1,-1
COc1cc(F)ccc1-c1cc(C(=O)Nc2ccc(NC(C)=O)cc2)[nH]n1,0,63*,nt,-1,1,11
O=C(CN1C(=O)CC(c2ccccc2)S(=O)(=O)c2ccccc21)N1CCCCC1 (stereo not drawn),1,-2,4,-2,1,3
COc1ccc(CC(=O)Nc2ccc(-c3nnc(-c4ccccc4)o3)cc2)cc1OC,-18,2,-6,19,14,46*
O=C(COC(=O)CCC(=O)c1ccc(F)cc1)Nc1ccc2[nH]c(=O)[nH]c2c1,0,39*,-3,-1,0,-6
Cc1cc(/C=C(/C#N)c2nc3ccccc3[nH]2)c(C)n1-c1ccccc1C(=O)O,43,11,47,2,2,30
CN1CCC[C@H]1CCNc1ccc2c(=O)c3ccccc3n(C)c2c1,40,82*,0,9,46,5
Cc1ccc2nnc(Cl)n2n1,-10,1,-8,-3,-1,1
Nc1nc(SCC(=O)NC2CCCCC2)n[nH]1,2,2,-4,0,-1,-6
SMILES,DNMT1 block,SUMO1-SIM PPI,Scp1 inh,STEP block,LMPTP block,CSN inh
COc1ccc(-n2nc([N+](=O)[O-])c(=NCCC3=CCCCC3)n2O)cc1,0,-35,-12,0,1,-1
CN1CCN(C(=O)c2ccc3c(=O)n(CCc4ccccc4)c(=S)[nH]c3c2)CC1,1,41*,-3,0,-7,-4
Cc1ccc(Cn2c(CCCO)nc3ccccc32)cc1,1,7,-6,-3,2,-1
CCN(CC)CCNc1ccc(C)c2sc3ccc(O)cc3c(=O)c12,54*,-26,12,3,0,15
O=C(/C=C/c1ccc([N+](=O)[O-])cc1)Oc1ccc(/C=N/NC(=O)c2ccncc2)cc1,5,47*,-7,2,47,5
CCOC(=O)c1c(C)oc2c1c(C=NCCO)c(O)c1ccccc12,10,46*,-1,-2,5,-15
CC(Nc1nc(-c2ccccc2)nc2ccccc12)c1ccccc1 (stereo not drawn),-15,3,0,-3,52*,4
CCn1c(SCC(=O)N/N=C/c2ccc(C)o2)nnc1-c1ccccc1,3,-2,-8,1,2,-2
Cc1ccn2cc(-c3ccc4c(c3)NC(=O)CO4)nc2c1,1,54*,-1,3,16,54*
CCC(C)[C@H](NC(=O)NCc1ccco1)C(=O)OC (stereo partly drawn),-1,1,-7,-1,-1,-2
CC(C)(C)C(=O)Nc1cc2c3c(c1)CCN3C(=O)CC2,1,3,3,0,0,2
CCOc1cccc(CNc2ccc(O)cc2)c1OCc1ccc(Cl)cc1Cl,-28,68*,-5,10,17,32
C/C(=N/NC(=O)c1cc2ccccc2cc1O)C1C(=O)c2ccccc2C1=O,-24,29,21,-2,66*,9
CC(=O)Nc1sc2c(c1-c1nc3ccccc3s1)CN(C(C)C)CC2,78*,-18,-4,-4,0,-72
O=S(c1cc(Cl)cc(Cl)c1O)c1cc(Cl)cc(Cl)c1O,nt,43*,nt,nt,2,-2
O=C(O)Cc1sc(NC2CCCCC2)nc1-c1ccc(Cl)cc1,-1,-3,-8,1,0,65*
COc1ccc(S(=O)(=O)NCC2CCC(C(=O)NCC(OC)OC)CC2)cc1 (stereo not drawn),1,3,2,-2,-2,8
CCn1c(=S)[nH]c2scc(-c3cccs3)c2c1=O,-9,11,-1,0,-1,13
Nc1nc(COC(=O)CCC(=O)c2ccccc2)nc(Nc2ccccc2)n1,-13,16,-1,5,2,106*
Cc1ccc(S(=O)(=O)N(C)C[C@@H]2OCCCC[C@@H](C)Oc3ccc(NS(=O)(=O)c4c(C)noc4C)cc3C(=O)N([C@H](C)CO)C[C@@H]2C)cc1,-3,-2,nt,0,0,5
